The target in test [1] is T1, von Hippel-Lindau disease tumor suppressor/Histone deacetylase 3 (Homo sapiens, UniProt O15379+P40337). Kind of test: Protac activity at VHL/HDAC3 in human HCT-116 cells assessed as induction of HDAC3 degradation at 1 to 10 uM incubated for 24 hrs by Western blot analysis. In kind it is cell-based. As to conditions: dose 1-10 µM. In outline:
(§1)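 HCT116 cells (37 °C, 5% CO₂) seeded for 24 h, then given DMSO or PROTAC (0.01–10 μM) in fresh medium for 2–48 h. Lysates made in Tris/NaCl/NP-40/Triton X-100 buffer with protease inhibitor; histones acid-extracted with 0.4 N H₂SO₄. 30 μg protein or 10 μL histone extract per lane run on 4–12% bis-Tris gels. Quantitative western blotting used IR-dye secondaries and band densitometry, referenced to DMSO; two independent biological replicates.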
Target sequence in this assay (O15379 whole entry, looked up): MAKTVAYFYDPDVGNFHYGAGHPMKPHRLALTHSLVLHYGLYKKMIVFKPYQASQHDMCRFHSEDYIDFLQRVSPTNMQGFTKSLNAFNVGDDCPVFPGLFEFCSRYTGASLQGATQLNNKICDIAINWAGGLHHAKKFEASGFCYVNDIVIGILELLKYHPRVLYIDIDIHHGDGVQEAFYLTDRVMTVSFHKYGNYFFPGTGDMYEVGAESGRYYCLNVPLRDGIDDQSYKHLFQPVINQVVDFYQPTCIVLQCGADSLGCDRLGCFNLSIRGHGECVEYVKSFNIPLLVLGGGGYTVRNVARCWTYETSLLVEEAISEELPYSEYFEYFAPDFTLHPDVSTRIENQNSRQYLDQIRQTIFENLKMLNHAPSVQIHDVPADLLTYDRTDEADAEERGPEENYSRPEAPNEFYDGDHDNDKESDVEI
Target sequence in this assay (P40337 whole entry, looked up): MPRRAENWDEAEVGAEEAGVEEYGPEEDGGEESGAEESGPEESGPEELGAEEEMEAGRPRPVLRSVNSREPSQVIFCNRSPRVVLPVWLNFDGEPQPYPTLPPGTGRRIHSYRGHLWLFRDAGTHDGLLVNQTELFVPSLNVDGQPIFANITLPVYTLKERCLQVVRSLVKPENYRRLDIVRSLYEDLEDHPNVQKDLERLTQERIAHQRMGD

Test [2] concerns the target T2, von Hippel-Lindau disease tumor suppressor/Histone deacetylase 2 (Homo sapiens) (UniProt Q92769+P40337). Nature of the test: Protac activity at VHL/HDAC2 in human HCT-116 cells assessed as induction of HDAC2 degradation at 1 to 10 uM incubated for 24 hrs by Western blot analysis. In kind it is cell-based. As to conditions: dose 1-10 µM. In outline:
as §1

Test [3] concerns the target T3, von Hippel-Lindau disease tumor suppressor/Histone deacetylase 1 (Homo sapiens, UniProt Q13547+P40337). Kind of test: Protac activity at VHL/HDAC1 in human HCT-116 cells assessed as induction of HDAC1 degradation at 1 to 10 uM incubated for 24 hrs by Western blot analysis. In kind it is cell-based. The conditions noted are these: dose 1-10 µM. In outline:
as §1
Target sequence in this assay (P40337 whole entry, looked up): as above
Target sequence in this assay (Q13547 whole entry, looked up): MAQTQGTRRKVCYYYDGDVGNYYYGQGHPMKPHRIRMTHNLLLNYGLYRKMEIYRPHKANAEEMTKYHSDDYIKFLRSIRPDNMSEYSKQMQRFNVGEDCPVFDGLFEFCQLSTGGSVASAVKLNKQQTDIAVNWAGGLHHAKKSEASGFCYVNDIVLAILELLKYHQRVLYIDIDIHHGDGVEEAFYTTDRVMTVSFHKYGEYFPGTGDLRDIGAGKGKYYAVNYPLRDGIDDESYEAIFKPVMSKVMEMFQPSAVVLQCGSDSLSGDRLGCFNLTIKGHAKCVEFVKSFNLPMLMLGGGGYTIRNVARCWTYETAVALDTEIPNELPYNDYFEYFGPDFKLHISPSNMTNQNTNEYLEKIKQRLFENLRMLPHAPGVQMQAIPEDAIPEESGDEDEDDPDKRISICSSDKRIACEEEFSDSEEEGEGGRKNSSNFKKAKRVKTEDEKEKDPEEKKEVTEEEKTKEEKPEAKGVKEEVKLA

The target in test [4] is T3, von Hippel-Lindau disease tumor suppressor/Histone deacetylase 1. Kind of test: Protac activity at VHL/HDAC1 in human HCT-116 cells assessed as induction of HDAC1 degradation at 1 uM incubated for 24 hrs by Western blot analysis. In kind it is cell-based. In outline: as §1
Target sequence in this assay (P40337 whole entry, looked up): as the sequence (P40337 whole entry, looked up) above
Target sequence in this assay (Q13547 whole entry, looked up): as the sequence (Q13547 whole entry, looked up) above
A short description of test [5]: Inhibition of HDAC2-CoREST-LSD1 (unknown origin) using Boc- (Ac)Lys-AMC as substrate preincubated for 1 hr followed by substrate addition and measured after 1 hr by fluorescent assay. Also on record: species or system Homo sapiens.
A short description of test [6]: Inhibition of HDAC3-SMRT (unknown origin) using Boc- (Ac)Lys-AMC as substrate preincubated for 1 hr followed by substrate addition and measured after 1 hr by fluorescent assay. Details: species or system Homo sapiens.
The target of test [7] is T1, von Hippel-Lindau disease tumor suppressor/Histone deacetylase 3. Nature of the test: Protac activity at VHL/HDAC3 in human HCT-116 cells assessed as induction of HDAC3 degradation incubated for 24 hrs by Western blot analysis. In kind it is cell-based. (In general: Immunoblotting shows a protein as a band on a membrane.)
Target sequence in this assay (O15379 whole entry): as the sequence (O15379 whole entry, looked up) above
Target sequence in this assay (P40337 whole entry): as the sequence (P40337 whole entry, looked up) above
Test [8] in a line: Inhibition of HDAC1-CoREST-LSD1 (unknown origin) using Boc- (Ac)Lys-AMC as substrate preincubated for 1 hr followed by substrate addition and measured after 1 hr by fluorescent assay. Also on record: species or system Homo sapiens.
Test [9] concerns the target T3, von Hippel-Lindau disease tumor suppressor/Histone deacetylase 1. Nature of the test: Protac activity at VHL/HDAC1 in human HCT-116 cells assessed as induction of HDAC1 degradation incubated for 24 hrs by Western blot analysis. The format is cell-based.
Target sequence in this assay (Q13547 whole entry): as the sequence (Q13547 whole entry, looked up) above
Target sequence in this assay (P40337 whole entry): as the sequence (P40337 whole entry, looked up) above
Test [10] has as its system HCT-116. Kind of test: Cytotoxicity against human HCT-116 cells assessed as reduction in cell viability measured after 48 hrs by cell-titer glo assay. In kind it is functional, cell-based.
Test [11] addresses T1, von Hippel-Lindau disease tumor suppressor/Histone deacetylase 3. Kind of test: Protac activity at VHL/HDAC3 in human HCT-116 cells assessed as induction of HDAC3 degradation at 10 uM incubated for 24 hrs by Western blot analysis. In kind it is cell-based. In outline:
as §1
Target sequence in this assay (O15379 whole entry, looked up): as the sequence (O15379 whole entry, looked up) above
Target sequence in this assay (P40337 whole entry, looked up): as the sequence (P40337 whole entry, looked up) above

Test [12] has the same target. Kind of test: Protac activity at VHL/HDAC3 in human HCT-116 cells assessed as induction of HDAC3 degradation at 1 uM measured after 4 hrs by Western blot analysis. In kind it is cell-based. In outline:
as §1
Target sequence in this assay (O15379 whole entry, looked up): as the sequence (O15379 whole entry, looked up) above
Target sequence in this assay (P40337 whole entry, looked up): as the sequence (P40337 whole entry, looked up) above

The target in test [13] is T2, von Hippel-Lindau disease tumor suppressor/Histone deacetylase 2 (Homo sapiens). Nature of the test: Protac activity at VHL/HDAC2 in human HCT-116 cells assessed as reduction in LSD1 level measured after 48 hrs by Western blot analysis. Details: scale not given: the % may be the effect or the level left.
Test [14] has the same target. Nature of the test: Protac activity at VHL/HDAC2 in human HCT-116 cells assessed as fold increase in H3K56ac at 10 uM measured after 8 hrs by Western blot analysis relative to control. In kind it is cell-based. In outline: as §1
Test [15] concerns HCT-116. Nature of the test: Induction of apoptosis in HCT-116 cells assessed as accumulation of cells in Sub-G1 phase at 10 uM measured after 48 hrs by flow cytometry analysis. As to conditions: Homo sapiens. On the technique in general: In flow cytometry, cells or beads pass a laser one at a time.
Test [16] addresses T1, von Hippel-Lindau disease tumor suppressor/Histone deacetylase 3. Kind of test: Protac activity at VHL/HDAC3 in human HCT-116 cells assessed as induction of HDAC3 degradation at 1 uM measured after 15 hrs by Western blot analysis. In kind it is cell-based. In outline: as §1
Target sequence in this assay (O15379 whole entry, looked up): as the sequence (O15379 whole entry, looked up) above
Target sequence in this assay (P40337 whole entry, looked up): as the sequence (P40337 whole entry, looked up) above
For test [17], the target named is T3, von Hippel-Lindau disease tumor suppressor/Histone deacetylase 1. Kind of test: Protac activity at VHL/HDAC1 in human HCT-116 cells assessed as induction of HDAC1 degradation at 1 uM measured upto 48 hrs by Western blot analysis. The format is cell-based. The conditions noted are these: time hrs <=48. In outline: as §1
Target sequence in this assay (P40337 whole entry, looked up): as above
Target sequence in this assay (Q13547 whole entry, looked up): as the sequence (Q13547 whole entry, looked up) above
For test [18], the target named is T1, von Hippel-Lindau disease tumor suppressor/Histone deacetylase 3. Nature of the test: Protac activity at VHL/HDAC3 in human HCT-116 cells assessed as induction of HDAC3 degradation at 10 uM measured after 36 to 48 hrs by Western blot analysis. The format is cell-based. The conditions noted are these: time 36-48 hrs. In outline:
as §1
Target sequence in this assay (O15379 whole entry, looked up): as the sequence (O15379 whole entry, looked up) above
Target sequence in this assay (P40337 whole entry, looked up): as the sequence (P40337 whole entry, looked up) above

The target in test [19] is T3, von Hippel-Lindau disease tumor suppressor/Histone deacetylase 1. Nature of the test: Protac activity at VHL/HDAC1 in human HCT-116 cells assessed as induction of HDAC1 degradation at 10 uM measured after 4 hrs by Western blot analysis. The format is cell-based. In outline: as §1
Target sequence in this assay (P40337 whole entry, looked up): as above
Target sequence in this assay (Q13547 whole entry, looked up): as the sequence (Q13547 whole entry, looked up) above
Test [20] has the same target. Kind of test: Protac activity at VHL/HDAC1 in human HCT-116 cells assessed as reduction in LSD1 level measured after 48 hrs by Western blot analysis. Also on record: scale not given: the % may be the effect or the level left.
Target sequence in this assay (P40337 whole entry, looked up): as the sequence (P40337 whole entry, looked up) above
Target sequence in this assay (Q13547 whole entry, looked up): as the sequence (Q13547 whole entry, looked up) above
Test [21] has as its target T1, von Hippel-Lindau disease tumor suppressor/Histone deacetylase 3. Nature of the test: Protac activity at VHL/HDAC3 in human HCT-116 cells assessed as induction of HDAC3 degradation at 10 uM measured upto 24 hrs by Western blot analysis. As to conditions: time hrs <=24. In kind it is cell-based. In outline:
as §1
Target sequence in this assay (O15379 whole entry, looked up): as the sequence (O15379 whole entry, looked up) above
Target sequence in this assay (P40337 whole entry, looked up): as the sequence (P40337 whole entry, looked up) above

Test [22] has as its target T2, von Hippel-Lindau disease tumor suppressor/Histone deacetylase 2 (Homo sapiens). Kind of test: Protac activity at VHL/HDAC2 in human HCT-116 cells assessed as induction of HDAC2 degradation at 1 uM measured upto 48 hrs by Western blot analysis. In kind it is cell-based. As to conditions: time hrs <=48. In outline:
as §1

The target is the same in test [23]. Kind of test: Protac activity at VHL/HDAC2 in human HCT-116 cells assessed as induction of HDAC2 degradation at 10 uM measured after 4 hrs by Western blot analysis. The format is cell-based. In outline:
as §1

The subject of test [24] is HCT-116. Kind of test: Induction of apoptosis in human HCT-116 cells assessed as accumulation of cells in Sub-G1 phase at 10 uM measured after 24 hrs by flow cytometry analysis.
For test [25], the target named is T3, von Hippel-Lindau disease tumor suppressor/Histone deacetylase 1. Nature of the test: Protac activity at VHL/HDAC1 in human HCT-116 cells assessed as fold increase in H3K56ac at 10 uM measured after 8 hrs by Western blot analysis relative to control. The format is cell-based. In outline:
as §1
Target sequence in this assay (P40337 whole entry, looked up): as above
Target sequence in this assay (Q13547 whole entry, looked up): as the sequence (Q13547 whole entry, looked up) above

pIC50: −log10 of the molar value. The source made the active and inactive calls. The rule behind the calls is not given here.

T2 sequence (P40337 whole entry, looked up): as the sequence (P40337 whole entry, looked up) above
T2 sequence (Q92769 whole entry, looked up): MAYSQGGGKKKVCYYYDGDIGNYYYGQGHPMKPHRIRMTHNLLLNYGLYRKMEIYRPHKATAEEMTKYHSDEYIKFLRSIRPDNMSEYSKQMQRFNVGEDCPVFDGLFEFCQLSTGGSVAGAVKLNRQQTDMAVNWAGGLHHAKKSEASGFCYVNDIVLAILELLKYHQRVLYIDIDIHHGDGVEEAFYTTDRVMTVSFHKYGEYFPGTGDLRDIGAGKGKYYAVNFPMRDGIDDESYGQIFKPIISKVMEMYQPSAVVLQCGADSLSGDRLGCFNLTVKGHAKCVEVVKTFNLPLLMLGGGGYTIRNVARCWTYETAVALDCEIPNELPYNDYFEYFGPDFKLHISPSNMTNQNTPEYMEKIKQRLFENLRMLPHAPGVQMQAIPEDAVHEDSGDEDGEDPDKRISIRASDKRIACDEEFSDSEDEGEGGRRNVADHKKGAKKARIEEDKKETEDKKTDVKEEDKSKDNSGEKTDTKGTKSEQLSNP

As to `Cc1ncsc1-c1ccc(CNC(=O)[C@@H]2C[C@@H](O)CN2C(=O)[C@@H](NC(=O)CCCN2CCN(CCCC(=O)Nc3ccc(C(=O)Nc4ccccc4N)cc3)CC2)C(C)(C)C)cc1`, the result in [1], in test [2] and in [3] was inactive.

Turning to `Cc1ncsc1-c1ccc(CNC(=O)[C@@H]2C[C@@H](O)CN2C(=O)[C@@H](NC(=O)COCCOCCOCC(=O)Nc2ccc(C(=O)Nc3ccccc3N)cc2)C(C)(C)C)cc1`, the outcome in test [1], in [2] and in test [3] was inactive.

As to `Cc1ncsc1-c1ccc(CNC(=O)[C@@H]2C[C@@H](O)CN2C(=O)[C@@H](NC(=O)COCCCCCCOCC(=O)Nc2ccc(C(=O)Nc3ccccc3N)cc2)C(C)(C)C)cc1`, the result in test [4] was inactive.

`CC(=O)NC(C(=O)N1C[C@H](O)C[C@H]1C(=O)NCc1ccc(-c2scnc2C)cc1OCCCCNC(=O)CCCCCCCC(=O)Nc1ccc(C(=O)Nc2ccccc2N)cc1)C(C)(C)C` (single isomer, unassigned): the outcome in test [3] was Active.

With `Cc1ncsc1-c1ccc(CNC(=O)[C@@H]2C[C@@H](O)CN2C(=O)[C@@H](NC(=O)CCCCCCCC(=O)Nc2ccc(C(=O)Nc3ccccc3N)cc2)C(C)(C)C)cc1`, in test [1], the outcome was inactive. Moreover, the result in test [2] and in [3] was Active.

On to `Cc1ncsc1-c1ccc(CNC(=O)[C@@H]2C[C@@H](O)CN2C(=O)[C@@H](NC(=O)CCCCCCCC(=O)Nc2ccc(C(=O)Nc3cc(-c4cccs4)ccc3N)cc2)C(C)(C)C)cc1`, for which the result in test [2] and in test [3] was inactive.

For orientation: pIC50 means the IC50 on a negative log10 scale, so that one unit is a factor of ten. What is called DC50 is the concentration giving 50% degradation. With `CC(=O)NC(C(=O)N1C[C@H](O)C[C@H]1C(=O)NCc1ccc(-c2scnc2C)cc1OCCCCCCCCCCCC(=O)Nc1ccc(C(=O)Nc2ccccc2N)cc1)C(C)(C)C` (single isomer, unassigned), the pIC50 in test [5] was 5.46; in [6], 5.42; in test [8] it was 5.82. Further, the DC50 in test [7] stood at 1380 nM; in test [9], 3.51 µM. Moreover, in the test on HCT-116 [10], the result was inactive.

With `Cc1ncsc1-c1ccc(CNC(=O)[C@@H]2C[C@@H](O)CN2C(=O)[C@@H](NC(=O)COCCOCC(=O)Nc2ccc(C(=O)Nc3ccccc3N)cc2)C(C)(C)C)cc1`, the outcome in test [1], in test [2] and in [3] was inactive.

`Cc1ncsc1-c1ccc(CNC(=O)[C@@H]2C[C@@H](O)CN2C(=O)[C@@H](NC(=O)CCCCCCCCCCC(=O)Nc2ccc(C(=O)Nc3ccccc3N)cc2)C(C)(C)C)cc1`: the result in test [11] was Active.

Turning to `CC(=O)NC(C(=O)N1C[C@H](O)C[C@H]1C(=O)NCc1ccc(-c2scnc2C)cc1OCCCCNC(=O)CCCCC(=O)Nc1ccc(C(=O)Nc2ccccc2N)cc1)C(C)(C)C` (single isomer, unassigned), in test [3], the outcome was Active.

With `Cc1ncsc1-c1ccc(CNC(=O)[C@@H]2C[C@@H](O)CN2C(=O)[C@@H](NC(=O)COCCOCCOCC(=O)Nc2ccc(C(=O)Nc3cc(-c4cccs4)ccc3N)cc2)C(C)(C)C)cc1`, the outcome in test [2] and in test [3] was inactive.

Take `Cc1ncsc1-c1ccc(CNC(=O)[C@@H]2C[C@@H](O)CN2C(=O)[C@@H](NC(=O)CCCCCCCCC(=O)Nc2ccc(C(=O)Nc3ccccc3N)cc2)C(C)(C)C)cc1`: the outcome in test [1] was inactive. Further, the result in [2] and in test [3] was Active.

On to `Cc1ncsc1-c1ccc(CNC(=O)[C@@H]2CC(O)CN2C(=O)[C@@H](NC(=O)COCCOCCOCCOCC(=O)Nc2ccc(C(=O)Nc3ccccc3N)cc2)C(C)(C)C)cc1` (single isomer, unassigned), for which the outcome in [1], in test [2] and in test [3] was inactive.

Regarding `Cc1ncsc1-c1ccc(CNC(=O)[C@@H]2C[C@@H](O)CN2C(=O)[C@@H](NC(=O)CCCCCCCCCCCCC(=O)Nc2ccc(C(=O)Nc3ccccc3N)cc2)C(C)(C)C)cc1`, the outcome in test [2] and in test [3] was Active.

With `Cc1ncsc1-c1ccc(CNC(=O)[C@@H]2C[C@@H](O)CN2C(=O)[C@@H](NC(=O)CCCCCCCCCCC(=O)Nc2ccc(C(=O)Nc3cc(-c4cccs4)ccc3N)cc2)C(C)(C)C)cc1`, the outcome in [2] and in [3] was inactive.

For `Cc1ncsc1-c1ccc(CNC(=O)[C@@H]2C[C@@H](O)CN2C(=O)[C@@H](NC(=O)CCCCCCCCCC(=O)Nc2ccc(C(=O)Nc3ccccc3N)cc2)C(C)(C)C)cc1`, the result in test [1] was inactive. The result in test [2] and in [3] was Active.

Take `Cc1ncsc1-c1ccc(CNC(=O)[C@@H]2C[C@@H](O)CN2C(=O)[C@@H](NC(=O)COCCCCCCCCCOCC(=O)Nc2ccc(C(=O)Nc3ccc(F)cc3N)cc2)C(C)(C)C)cc1`: in test [4], the result was Active.

Turning to `Cc1ncsc1-c1ccc(CNC(=O)[C@@H]2C[C@@H](O)CN2C(=O)C(NC(=O)COCCOCCOCC(=O)Nc2ccc(C(=O)Nc3ccc(F)cc3N)cc2)C(C)(C)C)cc1` (single isomer, unassigned), in test [11], the result was Active.

Consider `Cc1ncsc1-c1ccc(CNC(=O)[C@@H]2C[C@@H](O)CN2C(=O)C(NC(=O)CCCCCCCCCCC(=O)Nc2ccc(C(=O)Nc3ccc(F)cc3N)cc2)C(C)(C)C)cc1` (single isomer, unassigned), for which the outcome in [1] was Active.

For `Cc1ncsc1-c1ccc(CNC(=O)[C@@H]2C[C@@H](O)CN2C(=O)[C@@H](NC(=O)COCCCCCCCCCOCC(=O)Nc2ccc(C(=O)Nc3ccccc3N)cc2)C(C)(C)C)cc1`, the outcome (in test [12]; in test [4]; in the test on HCT-116 [15]; in test [16]; in test [17]; in test [19]) was Active. For the same compound, the outcome (in [22]; in test [23]; in the test on HCT-116 [24]) was Active. For the same compound, the figures for the Activity in test [13], in [18] and in test [20] were 40%, 50% and 40%, respectively. Besides, the fold change (FC) in [14] and in test [25] was 2 throughout. Further, the result in [21] was inactive.

(Values after ChEMBL document CHEMBL5042553 (J Med Chem, 2022).)
